Data taken from publication PMC4298165 (Cell, 2014).

Legend:
[1] = tested on: ApiCCT3; type: binding; conditions: 15N-1H HSQC
[2] = tested on: ApiCCT3; assay: NMR chemical-shift mapping, 15N-labeled p6 with unlabeled ApiCCT3; type: binding; conditions: 15N-1H HSQC, 0, 2.5, 5 and 10-fold excess ApiCCT3
How it was run: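 Recombinant p6 was expressed with 15N/13C isotope labeling and purified. Chemical-shift mapping used 300 µM protein samples on an 800 MHz spectrometer with a cryogenic probe.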

[3] = tested on: intact purified TRiC; assay: NMR chemical shift perturbation of 15N p6 with intact purified TRiC; type: binding; conditions: Fig. S4D
[4] = tested on: endogenous TRiC; assay: Biotin affinity isolation from HEK293 extracts and TRiC immunoblot; type: binding, human; conditions: biotinylated peptide, HEK293 extract, immunoblot against CCT5 and CCT2
[5] = tested on: CCT3; conditions: cited from earlier work
[6] = tested on: TRiC; assay: Crosslinking-mass spectrometry; type: binding; conditions: DSS crosslinking, trypsin, tandem MS, xQuest
How it was run: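 Intact TRiC crosslinked with DSS to full-length actin, tubulin or HIV Gag. Crosslinked samples were trypsin-digested and enriched for crosslinked species before MS. Crosslink sites on CCT subunits were mapped onto the apical-domain structure.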

[7] = biological target: T1, apical domain of CCT3 (ApiCCT3) (UniProt P49368 210-380); assay: SPR
T1 sequence (looked up): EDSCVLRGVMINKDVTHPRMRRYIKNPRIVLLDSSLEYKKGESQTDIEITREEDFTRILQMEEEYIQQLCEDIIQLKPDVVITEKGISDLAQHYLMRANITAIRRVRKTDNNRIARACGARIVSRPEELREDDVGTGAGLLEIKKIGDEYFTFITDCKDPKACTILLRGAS

[8] = tested on: p6; assay: SPR kinetics of ApiCCT3 alanine mutants on immobilized p6; type: binding, HIV; conditions: 31 surface-exposed residues substituted

p6: 54 amino acid long HIV protein p6 (LQSRPEPTAPPEESFRSGVETTTPPQKQEPIDKELYPLTSLRSLFGNDPSSQ)
chemical shift perturbation of 15N-ApiCCT3 ([1]; 300 µM protein sample, 800 MHz, 0, 5, 10, 20-fold excess p6 (Fig. 2)): concentration-dependent shifts in a specific subset of peaks
number of ApiCCT3 peaks perturbed weakly ([1]; > 0.1 p.p.m.): 4 peaks
number of ApiCCT3 peaks strongly perturbed ([1]; > 0.2 p.p.m.): 5 peaks
chemical shift perturbation of 15N-p6 by ApiCCT3 [2]: concentration-dependent chemical shift perturbation in a subset of peaks
chemical shift perturbation of 15N p6 by intact TRiC [3]: the same subset of p6 residues was affected upon addition of intact TRiC
binding to endogenous TRiC [4]: bound TRiC
association with CCT3 [5]: associate directly with subunit CCT3 of TRiC

actin
location of heterotypic TRiC crosslinks [6]: localized to substrate determinants previously implicated in TRiC binding

B1: HIV protein p6 (natural protein)
chain: LQSRPEPTAPPEESFRSGVETTTPPQKQEPIDKELYPLTSLRSLFGNDPSSQ
Kd [7]: 250 to 500 nM

B2: tubulin: full length physiological substrate of TRiC (protein)
chain: MREIIHISTGQCGNQIGAAFWETICGEHGLDFNGTYHGHDDIQKERLNVYFNEASSGKWVPRSINVDLEPGTIDAVRNSAIGNLFRPDNYIFGQSSAGNVWAKGHYTEGAELVDSVMDVIRREAEGCDSLQGFQITHSLGGGTGSGMGTLLISKIREEFPDRMMATFSVLPSPKTSDTVVEPYNATLSVHQLVEHSDETFCIDNEALYDICQRTLKLNQPSYGDLNNLVSSVMSGVTTSLRYPGQLNSDLRKLAVNLVPFPRLHFFMVGYAPLTAIGSQSFRSLTVPELTQQMFDAKNMMAAADPRNGRYLTVAAFFRGKVSVKEVEDEMHKVQSKNSDYFVEWIPNNVQTAVCSVAPQGLDMAATFIANSTSIQELFKRVGDQFSAMFKRKAFLHWYTSEGMDELEFSEAESNMNDLVSEYQQYQEATVEDDEEVDENGDFGAPQNQDEPITENFE
crosslinks to TRiC subunits [6]: crosslinked to multiple TRiC subunits through specific regions in the polypeptide
location of heterotypic TRiC crosslinks [6]: localized to substrate determinants previously implicated in TRiC binding

B3: Y274A (protein)
chain: MMGHRPVLVLSQNTKRESGRKVQSGNINAAKTIADIIRTCLGPKSMMKMLLDPMGGIVMTNDGNAILREIQVQHPAAKSMIEISRTQDEEVGDGTTSVIILAGEMLSVAEHFLEQQMHPTVVISAYRKALDDMISTLKKISIPVDISDSDMMLNIINSSITTKAISRWSSLACNIALDAVKMVQFEENGRKEIDIKKYARVEKIPGGIIEDSCVLRGVMINKDVTHPRMRRYIKNPRIVLLDSSLEYKKGESQTDIEITREEDFTRILQMEEEAIQQLCEDIIQLKPDVVITEKGISDLAQHYLMRANITAIRRVRKTDNNRIARACGARIVSRPEELREDDVGTGAGLLEIKKIGDEYFTFITDCKDPKACTILLRGASKEILSEVERNLQDAMQVCRNVLLDPQLVPGGGASEMAVAHALTEKSKAMTGVEQWPYRAVAQALEVIPRTLIQNCGASTIRLLTSLRAKHTQENCETWGVNGETGTLVDMKELGIWEPLAVKLQTYKTAVETAVLLLRIDDIVSGHKKKGDDQSRQGGAPDAGQE
impact of Ala substitution in ApiCCT3 on p6 binding [8]: no impact on p6 binding
